Assay results from ChEMBL document CHEMBL4513216, “Probing the Open Global Health Chemical Diversity Library for Multistage-Active Starting Points for Next-Generation Antimalarials” (ACS Infect Dis, 2020).

Assay: Toxicity liver stage against HepG2, at 10uM
Type: cell-based
Design: test concentration 10 uM, cell line HepG2-A16-CD81EGFP
Conditions: human, HepG2-A16-CD81EGFP cells; read-out: INHIBITION
Procedure, shortened: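 Uninfected HepG2-A16-CD81EGFP cells, 3 × 10^3 per well, 1536-well, plated on prespotted compound at 10 μM final, parasite-free screening media added to match infected plates; puromycin 10 μM positive, DMSO 0.5% negative; run in parallel with 48 h PbLuc assay at 37 °C, 5% CO2; viability by CellTiter-Glo luminescence, normalized to controls.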

SMILES	cytotoxicity at 10 µM [%]
CNc1ccc(CC2CCCN(C(=O)c3scnc3C)C2)nn1 (configuration not stated)	-10.4
CN(C)Cc1csc(-c2nccn2Cc2ccsc2)c1	-2.47
CCNC(=O)N1CCC2(C1)c1ccccc1S(=O)(=O)N2CCOC (configuration not stated)	-151
CC(CNC(=O)CCn1cncn1)N1CCc2ccccc21 (configuration not stated)	-157
CCc1ccc(S(=O)(=O)N2CCCn3ncnc32)s1	-0.908
Cc1nc(CN2CCCC2Cn2cccn2)nc2ccccc12 (configuration not stated)	-51.7
Cc1nc(CN(CCS(C)(=O)=O)C(C)C)no1	0.329
COc1ncccc1NC(=O)c1[nH]nc(C(C)C)c1Br	17.1
O=C(O)c1ccccc1-c1ccc(CN2CCCC(O)C2)cc1 (configuration not stated)	-9.16
CCC1CN(CC(=O)NC2(C#N)CCCC2)CCN1CCOC (configuration not stated)	4.56
Cc1cccc(N2N=C(C(=O)NC(C)Cn3cccn3)CCC2=O)c1 (configuration not stated)	0.479
CC(C)CNC(=O)N1C[C@@H]2C[C@H](C(=O)NCc3ccccc3)[C@H](C1)O2	-0.924
Cc1ccc2oc(=O)n(CCC(=O)N3CCN(C)C(=O)C3)c2c1	-15.6
CCOC(=O)N1CCN(C(=O)c2snnc2-c2ccccc2)CC1	0.847
COc1ccc(C2CCCCCN2Cc2cn(C)nc2C)cc1 (configuration not stated)	-4.96
NC(=O)Cn1ccnc1C1CCCN(Cc2nc3ccccc3s2)C1 (configuration not stated)	-17
Cc1cccn2c(=O)cc(CN3CCCCC3Cn3cncn3)nc12 (configuration not stated)	10.7
NC(=O)CN1CCCN(C(=O)COc2cccc(F)c2)CC1	-1.97
CC(Cc1cccc(Cl)c1)NC(=O)NCc1ncnn1C (configuration not stated)	8.52
NS(=O)(=O)c1ccc(NCc2ccccc2F)cc1C(F)(F)F	-10.2
CCn1ncc2c1C(COCC1CC1)CN(c1ccncn1)C2 (configuration not stated)	2.74

SMILES	cytotoxicity at 10 µM [%]
NC(=O)c1cn[nH]c1C1CCCN1C(=O)c1ccccc1 (configuration not stated)	0.00505
CCn1cc(C(=O)NCC2(C(N)=O)CCOCC2)c2ccccc21	0.969
Cc1c(CN2CCCC(C(=O)c3ccc(C(C)(C)C)cc3)C2)cnn1C (configuration not stated)	10.4
COCc1nc2nc(O)c3c(n2n1)NC(=O)CC3c1ccccc1Cl (configuration not stated)	-20.8
O=C(Cc1ccsc1)N1C[C@@H]2C[C@@H](c3nnc(C4CC4)o3)O[C@@H]2C1	-142
O[C@@H]1C[C@@H](c2nc(-c3ccccc3)no2)N(Cc2cccnc2)C1	3.69
CC(C)c1cc(Br)ccc1NC(=O)NC(C)(CO)CO	9.83
CC(C)CCc1noc(C[S+]([O-])CC(=O)NCc2ccccc2)n1 (configuration not stated)	5.28
O=C(NS(=O)(=O)c1cc(Cl)ccc1Cl)c1cccc2c1OCCO2	10.3
O=c1c(NCCNCCO)c(N2CCN(Cc3ccccc3)CC2)c1=O	-5.9
Cc1nn(C)c2c(NCc3ccc(F)cc3)nc(C3CC3)nc12	0.107
CN(C)CCN1C[C@@H]2CN(C(=O)c3ccsc3)C[C@@H]2C1=O	-7.79
NC(=O)C(NCc1ccc(Cl)s1)c1ccccc1 (configuration not stated)	2.8
COc1cccc([C@@H]2CN(C3CSCCSC3)C[C@H]2C(=O)O)c1	2.95
Cc1nc(N2C[C@@H](CN3CCCN(C)CC3)[C@@H](CO)C2)c2ccsc2n1	-6.56
O=C(CCNC(=O)c1sccc1-c1ccccc1)NC1CCS(=O)(=O)C1 (configuration not stated)	1.9
COc1ccc(CNC2(Cc3cc(CC(C)C)on3)COC2)cc1	4.71
Cc1cc(C)n(-c2ccc(C(=O)NCC(CO)Cc3cccs3)cc2)n1 (configuration not stated)	6.64
CCN1CCc2cc(C(=O)N(C)C)c(NCC3CC3)nc2CC1	4.65
CC(CNC(=O)c1c[nH]nn1)Oc1ccccc1Br (configuration not stated)	-0.509
CN(C)C(=O)CN1C(=O)C[C@@H]2[C@@H]1CCN2Cc1cccc(C#N)c1	-61.3

SMILES	cytotoxicity at 10 µM [%]
CCc1nc(C2NC3(CCCC3)C(=O)N2CC2CC2)cs1 (configuration not stated)	-1.09
OCCNc1nc(Nc2ccccc2)c2nccnc2n1	3.72
CCOc1cc(/C=C/c2ncc(C(=O)O)s2)cc(Br)c1O	-4.49
CN(Cc1cccc(Cl)c1)Cc1nnsc1Cl	6.78
NS(=O)(=O)CCCC(=O)N1CCC2(CC1)c1ccccc1CC2O (configuration not stated)	4.71
CNC(=O)CC1CCN(C(=O)NCC2(c3ccccc3F)CC2)CC1	4.27
CCOc1cc(F)ccc1NC(=O)N(C(C)CS(C)(=O)=O)C1CC1 (configuration not stated)	4.11
FC1(F)CCN(Cc2ccccn2)CC12CCN(c1ncccn1)C2 (configuration not stated)	-95.8
C[C@@H](NC(=O)c1cccn1C)c1c(-c2ccc(Cl)cc2)noc1C(=O)O	3
Cc1noc(C2CCC3(CCN(C(=O)c4ccncn4)CC3)O2)n1 (configuration not stated)	5.76
CCS(=O)(=O)c1ccc(N2CCC(NC(=O)c3cnn(C)c3)CC2)cc1	-1.69
O=C(c1ncc(F)cc1F)N1CCC(c2ncc[nH]2)CC1	-3.73
CNC(=O)NC(=O)CN1CCCN(CC(F)(F)F)CC1	-2.37
Cc1ccc(N2CCCC3(COCCN(c4cnccn4)C3)C2)nn1 (configuration not stated)	-139
CCc1ccsc1C(=O)N1CCN(CC(O)CC)CC1 (configuration not stated)	-4.25
CCN1C(=O)CCCC12CCCN(C(=O)c1ccncc1F)C2 (configuration not stated)	-3.27
O=S(=O)(c1cccnc1)N1CCC(OCCCc2ccccc2)C1 (configuration not stated)	9.31
c1cncc(O[C@H]2COCCN(CC3CC3)C2)c1	3.38
CC(C)c1ncc(Cl)c(C(=O)N2CCN3CCCCC3C2)n1 (configuration not stated)	4.77
CC(=O)NCC(=O)NC1CCc2c(ccc(=O)n2CC2CC2)C1 (configuration not stated)	7.89
Cc1ccc(CCC(=O)N2CCCC(c3cc(C(N)=O)[nH]n3)C2)cc1 (configuration not stated)	-4.33

SMILES	cytotoxicity at 10 µM [%]
Cc1noc(C)c1CN1CCCCC1c1nc(-c2ccccc2)no1 (configuration not stated)	-44
COc1cn(CC(N)=O)c(CSc2nccc(C)n2)cc1=O	-12.1
CN(Cc1cccc(-n2cccn2)c1)Cc1cccs1	-7.54
CSc1nc2ncc3c(=O)n(CCN4CCCCC4)ccc3n2n1	5.23
NC(=O)C1(CCCc2ccccn2)CCCN(CCO)C1 (configuration not stated)	3.38
Cc1cc(CN2CCc3nn(C(C)C)c(=O)cc3C2)no1	-13.8
O=S(=O)(c1cccnc1)N1CCN(Cc2nc(-c3ccco3)cs2)CC1	5.94
CCC(=O)c1ccc(OCC(=O)NCC2CC(CC)=NO2)cc1 (configuration not stated)	-41.7
CS(=O)(=O)CC(=O)N(CCN1CCOCC1)Cc1ccco1	3.11
CN(C)C[C@@H]1CN(Cc2ccccc2C#N)C[C@@H]1CO	-1.56
CC(C)CN1CCN(S(=O)(=O)c2cn(C)cn2)Cc2cccnc21	-144
CN(Cc1ccccn1)C(=O)c1ccc2c(c1O)OC(C)(C)C2	-11.8
COc1ccc2nnc(C(=O)NC3CCCC3)nc2c1	6.17
O=C(NC1CCCCC1)N1CCC(n2cc3[nH]cccc-3c2=O)CC1	-5.01
CN1CC2(CCN(C(=O)CCCOCc3ccccc3)C2)OC1=O (configuration not stated)	4.49
COC[C@]12COC[C@H]1CN(Cc1cc(OC)cc(OC)c1)C2	-6.33
CN(C)C(=O)N1CCC2(CC1)C(=O)N(CC1CCOC1)c1ccccc12 (configuration not stated)	6.68
CCOc1ccccc1OC1CCN(C(=O)c2c[nH]nn2)CC1	-2.48
Cn1cc(I)c(C(=O)NC2CCCCC2)n1	18.1
